Measurements: ChEMBL document CHEMBL1135734, “Side-chain lactam-bridge conformational constraints differentiate the activities of salmon and human calcitonins and reveal a new design concept for potent calcitonin analogues” (J Med Chem, 2002)

How the values were obtained:
[1] = target: T1, Calcitonin receptor (Homo sapiens) (UniProt P30988)
T1 sequence (whole entry): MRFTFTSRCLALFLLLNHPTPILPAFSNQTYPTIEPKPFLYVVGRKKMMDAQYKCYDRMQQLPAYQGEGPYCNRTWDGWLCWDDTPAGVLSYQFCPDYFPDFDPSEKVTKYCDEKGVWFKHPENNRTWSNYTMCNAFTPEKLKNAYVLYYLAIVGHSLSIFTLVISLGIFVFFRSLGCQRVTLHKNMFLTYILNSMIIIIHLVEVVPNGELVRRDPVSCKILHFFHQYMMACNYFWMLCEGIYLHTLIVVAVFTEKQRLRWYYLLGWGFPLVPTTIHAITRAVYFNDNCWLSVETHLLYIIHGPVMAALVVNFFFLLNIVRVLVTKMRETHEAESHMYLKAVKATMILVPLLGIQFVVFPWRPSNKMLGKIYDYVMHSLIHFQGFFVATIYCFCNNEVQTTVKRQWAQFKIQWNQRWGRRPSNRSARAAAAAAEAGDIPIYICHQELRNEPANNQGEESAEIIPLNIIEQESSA

[2] = target: T2, Calcitonin receptor (Rattus norvegicus) (UniProt P32214); assay: Affinity for calcitonin receptor of rat brain relative to [125I]-salmon calcitonin
T2 sequence (whole entry): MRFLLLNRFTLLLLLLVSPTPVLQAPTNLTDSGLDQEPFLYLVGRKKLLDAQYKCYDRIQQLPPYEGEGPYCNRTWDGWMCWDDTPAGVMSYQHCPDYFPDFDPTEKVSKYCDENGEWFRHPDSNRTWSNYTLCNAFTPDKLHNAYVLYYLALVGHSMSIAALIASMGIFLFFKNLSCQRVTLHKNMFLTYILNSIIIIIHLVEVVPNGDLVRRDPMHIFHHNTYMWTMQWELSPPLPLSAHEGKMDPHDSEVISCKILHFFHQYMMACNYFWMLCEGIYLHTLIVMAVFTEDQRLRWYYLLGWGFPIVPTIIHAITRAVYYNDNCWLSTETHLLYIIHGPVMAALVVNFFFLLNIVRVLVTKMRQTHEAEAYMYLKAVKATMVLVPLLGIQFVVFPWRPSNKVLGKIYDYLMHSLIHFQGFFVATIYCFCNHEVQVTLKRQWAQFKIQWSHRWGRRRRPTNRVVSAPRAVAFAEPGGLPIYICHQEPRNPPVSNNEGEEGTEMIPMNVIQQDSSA
In short: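 Male Sprague–Dawley rat (250–350 g) brain membranes (~0.63 mg protein/tube) were shaken on ice for 30 min with 10 pM final [125I-Tyr22]sCT and competitor in 50 mM Tris-HCl pH 7.4 with 34 μM bacitracin. Tubes were centrifuged and the pellets washed, SDS-solubilized and scintillation counted. Nonspecific binding was taken with 1 μM sCT. IC50 came from probit analysis, and relative affinity set sCT = 100%.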

ED50 [1] | Relative affinity [2] | SMILES
53 pM | 150 | CC(C)C[C@H](NC(=O)[C@H](CCCCN)NC(=O)CNC(=O)[C@H](CC(C)C)NC(=O)[C@@H](NC(=O)[C@H](CS)NC(=O)[C@@H](NC(=O)[C@H](CO)NC(=O)[C@H](CC(C)C)NC(=O)[C@H](CC(N)=O)NC(=O)[C@H](CO)NC(=O)[C@@H](N)CS)[C@@H](C)O)C(C)C)C(=O)N[C@@H](CO)C(=O)N[C@@H](CCC(N)=O)C(=O)N[C@@H](CCC(=O)O)C(=O)N[C@@H](CC(C)C)C(=O)N[C@H]1CC(=O)NCCC[C@@H](C(=O)N[C@@H](Cc2ccc(O)cc2)C(=O)N2CCC[C@@H]2C(=O)N[C@@H](CCCN=C(N)N)C(=O)N[C@H](C(=O)N[C@@H](CC(N)=O)C(=O)N[C@H](C(=O)NCC(=O)N[C@@H](CO)C(=O)NCC(=O)N[C@H](C(=O)N2CCC[C@@H]2C(N)=O)[C@@H](C)O)[C@@H](C)O)[C@@H](C)O)NC(=O)[C@H](Cc2cn(N)cn2)NC(=O)[C@H](CC(C)C)NC(=O)[C@H](CCCCN)NC1=O
22000 pM | < 0.0075 | CC[C@H](C)[C@H](NC(=O)[C@H](C)NC(=O)[C@@H](NC(=O)[C@H](CCC(N)=O)NC(=O)[C@H]1CCCN1C(=O)[C@H](Cc1ccccc1)NC(=O)[C@@H](N[C@@H](Cc1c[nH]cn1)C(=O)N1CCC[C@H]1C(=O)[C@H](CCCCN)NC(=O)[C@H](CC(N)=O)NC(=O)[C@H](Cc1ccccc1)NC(=O)[C@H](CC(=O)O)NC(=O)[C@H](CCC(N)=O)NC(=O)[C@@H](NC(=O)[C@H](Cc1ccc(O)cc1)NC(=O)[C@@H](NC(=O)CNC(=O)[C@H](CC(C)C)NC(=O)[C@H](CCSC)NC(=O)[C@H](CS)NC(=O)[C@@H](NC(=O)[C@H](CO)NC(=O)[C@H](CC(C)C)NC(=O)[C@H](CC(N)=O)NC(=O)CNC(=O)[C@@H](N)CS)[C@@H](C)O)[C@@H](C)O)[C@@H](C)O)[C@@H](C)O)[C@@H](C)O)C(=O)NCC(=O)N[C@H](C(=O)NCC(=O)N[C@@H](C)C(=O)N1CCC[C@@H]1C(N)=O)C(C)C

Second part, the compound before the results:

SMILES | ED50 [1] | Relative affinity [2]
CCCC[C@H](NC(=O)[C@H](Cc1c[nH]cn1)NC(=O)[C@H](CC(C)C)NC(=O)[C@H](CCCCN)NC(=O)[C@H](CC(N)=O)NC(=O)[C@H](CC(C)C)NC(=O)[C@H](CCC(=O)O)NC(=O)[C@H](CCC(N)=O)NC(=O)[C@H](CO)NC(=O)[C@H](CC(C)C)NC(=O)[C@H](CCCCN)NC(=O)CNC(=O)[C@H](CC(C)C)NC(=O)[C@@H](NC(=O)[C@H](CS)NC(=O)[C@@H](NC(=O)[C@H](CO)NC(=O)[C@H](CC(C)C)NC(=O)[C@H](CC(N)=O)NC(=O)[C@H](CO)NC(=O)[C@@H](N)CS)[C@@H](C)O)C(C)C)C(=O)N[C@@H](Cc1ccc(O)cc1)C(=O)N1CCC[C@@H]1C(=O)N[C@@H](CCCN=C(N)N)C(=O)N[C@H](C(=O)N[C@@H](CC(N)=O)C(=O)N[C@H](C(=O)NCC(=O)N[C@@H](CO)C(=O)NCC(=O)N[C@H](C(=O)N1CCC[C@@H]1C(N)=O)[C@@H](C)O)[C@@H](C)O)[C@@H](C)O | 46 pM | 92
CC(C)C[C@H](NC(=O)[C@H](CCCCN)NC(=O)CNC(=O)[C@H](CC(C)C)NC(=O)[C@@H](NC(=O)[C@H](CS)NC(=O)[C@@H](NC(=O)[C@H](CO)NC(=O)[C@H](CC(C)C)NC(=O)[C@H](CC(N)=O)NC(=O)[C@H](CO)NC(=O)[C@@H](N)CS)[C@@H](C)O)C(C)C)C(=O)N[C@@H](CO)C(=O)N[C@@H](CCC(N)=O)C(=O)N[C@@H](CCC(=O)O)C(=O)N[C@@H](CC(C)C)C(=O)N[C@@H](Cc1c[nH]cn1)C(=O)N[C@@H](CCCCN)C(=O)N[C@@H](CC(C)C)C(=O)N[C@@H](CCC(N)=O)C(=O)N[C@H](C(=O)N[C@@H](Cc1ccc(O)cc1)C(=O)N1CCC[C@@H]1C(=O)N[C@@H](CCCN=C(N)N)C(=O)N[C@H](C(=O)N[C@@H](CC(N)=O)C(=O)N[C@H](C(=O)NCC(=O)N[C@@H](CO)C(=O)NCC(=O)N[C@H](C(=O)N1CCC[C@@H]1C(N)=O)[C@@H](C)O)[C@@H](C)O)[C@@H](C)O)[C@@H](C)O | 115 pM | 100
CC[C@H](C)[C@H](NC(=O)[C@H](C)NC(=O)[C@@H](NC(=O)[C@H](CCC(N)=O)NC(=O)[C@H]1CCCN1C(=O)[C@H](Cc1ccccc1)NC(=O)[C@@H](N[C@@H](Cc1c[nH]cn1)C(=O)NC(CCCCN)C(=O)[C@@H]1CCCN1C(=O)[C@H](CC(N)=O)NC(=O)[C@H](Cc1ccccc1)NC(=O)[C@H](CC(=O)O)NC(=O)[C@H](CCC(N)=O)NC(=O)[C@@H](NC(=O)[C@H](Cc1ccc(O)cc1)NC(=O)[C@@H](NC(=O)CNC(=O)[C@H](CC(C)C)NC(=O)[C@H](CCSC)NC(=O)[C@H](CS)NC(=O)[C@@H](NC(=O)[C@H](CO)NC(=O)[C@H](CC(C)C)NC(=O)[C@H](CC(N)=O)NC(=O)CNC(=O)[C@@H](N)CS)[C@@H](C)O)[C@@H](C)O)[C@@H](C)O)[C@@H](C)O)[C@@H](C)O)C(=O)NCC(=O)N[C@H](C(=O)NCC(=O)N[C@@H](C)C(=O)N1CCC[C@@H]1C(N)=O)C(C)C (some centres undefined) | 104000 pM | < 0.0075
CC(C)C[C@H](NC(=O)[C@H](CCCCN)NC(=O)CNC(=O)[C@H](CC(C)C)NC(=O)[C@@H](NC(=O)[C@H](CS)NC(=O)[C@@H](NC(=O)[C@H](CO)NC(=O)[C@H](CC(C)C)NC(=O)[C@H](CC(N)=O)NC(=O)[C@H](CO)NC(=O)[C@@H](N)CS)[C@@H](C)O)C(C)C)C(=O)N[C@@H](CO)C(=O)N[C@@H](CCC(N)=O)C(=O)N[C@@H](CCC(=O)O)C(=O)N[C@@H](CC(C)C)C(=O)N[C@H]1CC(=O)NCCCC[C@@H](C(=O)N[C@@H](Cc2ccc(O)cc2)C(=O)N2CCC[C@@H]2C(=O)N[C@@H](CCCN=C(N)N)C(=O)N[C@H](C(=O)N[C@@H](CC(N)=O)C(=O)N[C@H](C(=O)NCC(=O)N[C@@H](CO)C(=O)NCC(=O)N[C@H](C(=O)N2CCC[C@@H]2C(N)=O)[C@@H](C)O)[C@@H](C)O)[C@@H](C)O)NC(=O)[C@H](Cc2cn(N)cn2)NC(=O)[C@H](CC(C)C)NC(=O)[C@H](CCCCN)NC1=O | 75 pM | 210
CC[C@H](C)[C@H](NC(=O)[C@H](C)NC(=O)[C@@H](NC(=O)[C@H](CCC(N)=O)NC(=O)[C@@H]1CCCN1C(=O)[C@H](Cc1ccccc1)NC(=O)[C@@H](N[C@@H](Cc1c[nH]cn1)C(=O)N[C@@H](Cc1ccccc1)C(=O)[C@@H]1CCCN1C(=O)[C@H](CC(N)=O)NC(=O)[C@H](Cc1ccccc1)NC(=O)[C@H](CC(=O)O)NC(=O)[C@H](CCC(N)=O)NC(=O)[C@@H](NC(=O)[C@H](Cc1ccc(O)cc1)NC(=O)[C@@H](NC(=O)CNC(=O)[C@H](CC(C)C)NC(=O)[C@H](CCSC)NC(=O)[C@H](CS)NC(=O)[C@@H](NC(=O)[C@H](CO)NC(=O)[C@H](CC(C)C)NC(=O)[C@H](CC(N)=O)NC(=O)CNC(=O)[C@@H](N)CS)[C@@H](C)O)[C@@H](C)O)[C@@H](C)O)[C@@H](C)O)[C@H](C)O)C(=O)NCC(=O)N[C@H](C(=O)NCC(=O)N[C@@H](C)C(=O)N1CCC[C@H]1C(N)=O)C(C)C | 99000 pM | 0.02
